Series [1] has as its system cellular microtubules in A-10 cells. Nature of the series: Loss of cellular. The class given is cell-based, rat. To be noted: for Effect on cellular microtubules (in words): concentrations as high as 10 or 40 µM. The procedure, abridged:
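Rat aortic smooth muscle A-10 cells were exposed to DMSO vehicle or test compound for 18 h, fixed in cold methanol, and stained for β-tubulin by indirect immunofluorescence. […] It is reported as mean ±SD of 3–4 independent experiments.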

The test system of a further series is mitotic spindles. Nature of the series: Formation of aberrant mitotic spindles. The format is cell-based. Conditions: data not shown.
A further series concerns MDA-MB-435 cells. Nature of the series: Cell cycle distribution by flow cytometry. The format is cell-based, human. Conditions: 44.1 nM or 73.5 nM, 18 h.
Series [2] has as its system purified porcine brain tubulin. Nature of the series: Preliminary study of inhibition of tubulin polymerization. The class given is biochemical. Conditions: porcine brain tubulin 2.5 mg/mL, absorbance at 340 nm, 37 °C. A digest of the protocol: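 Porcine brain tubulin (2.5 mg/mL) was incubated with test compound, colchicine or DMSO vehicle. Polymerization was followed turbidimetrically as absorbance at 340 nm at 37 °C.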

A further series is described as follows: Water solubility. The class given is physicochemical.

For `CCN(c1ccc(OC)cc1)c1nc(N)nc2[nH]c3ccccc3c12` [Compound 14, N^4-Ethyl-N^4-(4-methoxyphenyl)-9H-pyrimido[4,5-b]indole-2,4-diamine], the “Effect on cellular microtubules (in words)” value (shortened to “Effect … (in words)”) in series [1] was “active”. Besides, the “Effect on mitotic spindles” value in the series on mitotic spindles is on record as “caused the formation of aberrant mitotic spindles”. In the case of `COc1ccc(N(C)c2nc(NC(=O)C(C)(C)C)nc3[nH]c4ccccc4c23)cc1` [Compound 7, N-{4-[(4-Methoxyphenyl)(methyl)amino]-9H-pyrimido[4,5-b]indol-2-yl}-2,2-dimethylpropanamide], the “Effect … (in words)” value in series [1] is “inactive”. For the molecule `COc1cccc(N(C)c2nc(N)nc3[nH]c4ccccc4c23)c1` [Compound 10, N^4-(3-Methoxyphenyl)-N^4-methyl-9H-pyrimido[4,5-b]indole-2,4-diamine], in series [1], the “Effect … (in words)” value was “inactive”. Turning to `COc1cc(Nc2nc(N)nc3[nH]c4ccccc4c23)cc(OC)c1OC` [Compound 12, N^4-(3,4,5-Trimethoxyphenyl)-9H-pyrimido[4,5-b]indole-2,4-diamine], in series [1], the “Effect … (in words)” value is “inactive”. As to `CCOc1ccc(N(C)c2nc(N)nc3[nH]c4ccccc4c23)cc1` [Compound 15, N^4-(4-Ethoxyphenyl)-N^4-methyl-9H-pyrimido[4,5-b]indole-2,4-diamine], in series [1], the “Effect … (in words)” value is reported as “active”. Also, the “Effect on mitotic spindles” value in the series on mitotic spindles is recorded as “caused the formation of aberrant mitotic spindles”. As to `COc1ccc(Nc2nc(N)nc3[nH]c4ccccc4c23)cc1` [Compound 4, N^4-(4-Methoxyphenyl)-9H-pyrimido[4,5-b]indole-2,4-diamine], in series [1], the “Effect … (in words)” value is “inactive”. `COc1ccc(N(C)c2nc(N)nc3[nH]c4ccccc4c23)cc1` [Compound 6, N^4-(4-Methoxyphenyl)-N^4-methyl-9H-pyrimido[4,5-b]indole-2,4-diamine]: in the series on MDA-MB-435 cells, the “Effect on cell cycle distribution” value is listed as “accumulation of cells in the G2/M phase of the cell cycle”. Moreover, the “Effect on interphase microtubule network (immunofluorescence)” value in series [1] (500 nM 6, 18 h incubation) was “extensive loss of the interphase microtubule network”. Also, the “Effect … (in words)” value in series [1] was “active”. Besides, the “Effect on mitotic spindles” value in the series with mitotic spindles is “caused the formation of aberrant mitotic spindles”. In series [2], the “Inhibition of tubulin assembly (initial study, in words)” value is recorded as “potent inhibitor of tubulin assembly”. `COc1ccc(N(C)c2nc(N)nc3[nH]c4ccccc4c23)cc1.Cl` [Compound 6·HCl, 4-((4-Methoxyphenyl)(methyl)amino)-9H-pyrimido[4,5-b]indol-2-aminium chloride]: in “Water solubility”, the Solubility in water entry is listed as “freely soluble in water”. On to `Cc1ccc(N(C)c2nc(N)nc3[nH]c4ccccc4c23)cc1` [Compound 13, N^4-Methyl-N^4-(4-methylphenyl)-9H-pyrimido[4,5-b]indole-2,4-diamine], for which, in series [1], the “Effect … (in words)” value was “inactive”.

The record behind these values is article PMC3572549 (Bioorganic & medicinal chemistry, 2012).
